Data set [1] in a line: Selectivity index, ratio of CC50 for human HuH7 cells to IC50 for HCV subtype 1a. Format: functional, Huh-7. The procedure, abridged:
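The ratio CC50/EC50 comes from the XTT cytotoxicity assay and the luciferase replicon assay, both run in replicon-bearing Huh-7 cells.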

Another data set concerns Hepatitis C virus. The data set is described as follows: Antiviral activity against HCV subtype 1a in Huh7 cells assessed as reduction of viral RNA replication. Type of data set: functional, organism-based, Hepacivirus hominis. The following applies: Huh-7. The procedure, abridged:
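Subgenomic HCV replicon (luciferase) in Huh-7 cells; compounds at 1 to 200 µM, with at least three experiments and three replicates per concentration. Luminescence is expressed as percent of control wells containing 1–2% DMSO. EC50 is the concentration that reduces luminescence by 50%.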

Data set [2] is described as follows: Cytotoxicity against human HuH7 cells by XTT assay. Format: cell-based, Huh-7. The procedure, abridged: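 Huh-7 cells carrying the HCV replicon were grown with serial dilutions (1 to 200 µM) for 3 days at 37 °C. XTT-PMS staining followed for 3–4 h at 37 °C. Absorbance was read at 450 nm against a 690 nm reference, with cell-free blank wells subtracted. Growth is expressed as percent of 1–2% DMSO controls, and CC50 is the concentration giving 50% growth inhibition.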
(Tetrazolium dyes change colour on reduction, which living cells bring about.)

The next data set concerns Escherichia phage T7. Nature of the data set: Inhibition of T7 RNA polymerase activity assessed as blockade of DNA transcription. The procedure, abridged:
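In vitro transcription with T7 RNA polymerase, using 0.5 µg EcoRI-cut pTZ19R carrying a 341 bp insert as template. The reaction contained 2 mM of each NTP, 1 U/µl RNase inhibitor and 12 U enzyme in 40 mM Tris-HCl pH 7.9, 6 mM MgCl2, 2 mM spermidine, 10 mM NaCl and 10 mM DTT. Incubation was 1 h at 37 °C. Products were run on 1.2% agarose with EtBr, and IC99 was obtained by band densitometry.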

A short description of data set [3]: Inhibition of HCV NS3 helicase activity by fluorimetric assay. More on the design: species or system Hepacivirus hominis. The procedure, abridged:
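Direct fluorometric assay of NS3 helicase unwinding, run at 37 °C. IC50 is the inhibitor concentration that reduces helicase activity by 50%.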

Data set [4] relates to Hepacivirus hominis. The data set is described as follows: Inhibition of HCV NS3 helicase activity in presence of increasing concentration of double stranded DNA substrate at 5 uM. The procedure, abridged:
(§1)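 Fluorometric NS3 helicase assay at 37 °C. Inhibitor was held at a constant concentration while the dsDNA substrate concentration was increased. Activity is expressed as percent of the same reaction with DMSO in place of inhibitor.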

The test system of data set [5] is Nucleic Acid. Nature of the data set: Binding affinity to HCV con1 dsDNA assessed as inhibition of ethidium bromide DNA intercalation by DNA migration retardation assay. Particulars: Hepacivirus hominis. Type of data set: nucleic-acid assay.
The nature of data set [6]: Binding affinity to dsRNA assessed as inhibition of ethidium bromide RNA intercalation at 20 uM by RNA migration retardation assay.
Data set [7] is described as follows: Binding affinity to dsRNA assessed as inhibition of ethidium bromide RNA intercalation by RNA migration retardation assay.
Data set [8] deals with Nucleic Acid. Nature of the data set: Binding affinity to HCV con1 dsDNA assessed as inhibition of ethidium bromide DNA intercalation at 500 uM by DNA migration retardation assay. Type of data set: nucleic-acid assay. Particulars: Hepacivirus hominis.
For data set [9], the system named is Hepacivirus hominis. The data set is described as follows: Inhibition of HCV NS3 helicase activity in presence of increasing concentration of double stranded DNA substrate at 10 uM. The procedure, abridged: as §1
Data set [10] relates to Hepacivirus hominis. Nature of the data set: Inhibition of HCV NS3 helicase activity in presence of increasing ATP concentration. The procedure, abridged: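 Fluorometric NS3 helicase assay, run at 37 °C, with IC50 determined at each of three ATP concentrations. Activity is expressed as percent of the same reaction with DMSO in place of inhibitor.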
For data set [11], the system named is Hepacivirus hominis. The data set is described as follows: Inhibition of HCV NS3 helicase activity in presence of increasing concentration of double stranded DNA substrate at 33 uM. The procedure, abridged:
as §1

SMILES strings stand for the structures. The source made the active and inactive calls. No cut-off for these calls is given here.

As a reminder, the EC50 is the concentration that produces a half-maximal response. As a reminder, the CC50 is the concentration that lowers cell viability or growth by half. High values mean lower toxicity to the cells, low ones greater toxicity to the cells. A word on the IC99: it is the concentration at which the effect reaches the 99% level. The IC50 is the midpoint of a concentration-inhibition curve. A low value points to inhibition by little substance. For the molecule `O=C(Nc1ccccn1)c1cccc2c(=O)c3ccccc3[nH]c12`, the “Ratio CC50/EC50” value in data set [1] is on record as 40.5. Besides, the EC50 in the data set with Hepatitis C virus came to 10.2 µM. This molecule gave a cytotoxic concentration (CC50) in data set [2] of 412 µM. Moreover, the IC99 with Escherichia phage T7 worked out at 40 µM. Also, in data set [3], the concentration for half-maximal inhibition (IC50) worked out at 3.8 µM. Besides, the outcome with Hepacivirus hominis [4] was inactive. In addition, the result (with Nucleic Acid [5]; in [6]) was Active.
On to `Cc1ccc(NC(=O)c2cccc3c(=O)c4ccccc4[nH]c23)cc1`, for which, in the data set on Hepatitis C virus, the EC50 is > 100 µM. The half-maximal cytotoxic concentration (CC50) in data set [2] is > 100 µM. Also, in the data set on Escherichia phage T7, the IC99 is 10 µM. In addition, the IC50 in [3] was > 100 µM. The outcome (in data set [6]; in data set [7]; in the data set on Nucleic Acid [8]) was inactive.
On to `O=C(Nc1ccncc1)c1cccc2c(=O)c3ccccc3[nH]c12`, for which, in [1], the “Ratio CC50/EC50” value is given as 19.4. Also, the EC50 in the data set with Hepatitis C virus came out at 9 µM. The molecule also displayed a CC50 in data set [2] of 175 µM. Besides, the concentration for an effect of 99% (IC99) with Escherichia phage T7 stood at 20 µM. The same molecule returned a half-maximal inhibitory concentration (IC50) in data set [3] of 8.9 µM. Besides, the outcome in the data set with Hepacivirus hominis [9] was inactive. In addition, the outcome (in the data set on Nucleic Acid [5]; in data set [6]) was Active.
In the case of `O=C(c1cccc2c(=O)c3ccccc3[nH]c12)N1CCOCC1`, the IC99 in the data set on Escherichia phage T7 is > 100 µM. For the same molecule, in data set [3], the half-inhibitory concentration (IC50) is > 100 µM.
Regarding `Cc1ccnc(NC(=O)c2cccc3c(=O)c4ccccc4[nH]c23)c1`, the “Ratio CC50/EC50” value in data set [1] came out at 1.1. Further, in the data set on Hepatitis C virus, the EC50 is 6.5 µM. Moreover, in [2], the CC50 was 7 µM. Also, the IC99 in the data set with Escherichia phage T7 was 40 µM. Also, in [3], the IC50 came out at 6.2 µM. For the same molecule, the outcome with Hepacivirus hominis [4] and in the data set with Hepacivirus hominis [10] was inactive.
As to `O=C(c1cccc2c(=O)c3ccccc3[nH]c12)N1CCCCC1`, the IC99 with Escherichia phage T7 was > 100 µM. In addition, the IC50 in data set [3] is > 100 µM.
Take `CN(C)CCNC(=O)c1cccc2c(=O)c3ccccc3[nH]c12`: the 99% effect concentration (IC99) in the data set with Escherichia phage T7 came to 80 µM. In data set [3], the IC50 is > 100 µM.
`Cc1cccnc1NC(=O)c1cccc2c(=O)c3ccccc3[nH]c12`: the “Ratio CC50/EC50” value in data set [1] is 3.5. The concentration for a half-maximal effect (EC50) in the data set on Hepatitis C virus was found to be 11.1 µM. The molecule further gave a CC50 in data set [2] of 39.2 µM. Further, the concentration for an effect of 99% (IC99) with Escherichia phage T7 was found to be 80 µM. The IC50 in [3] is 20.2 µM. Further, in the data set on Hepacivirus hominis [11], the result was inactive. Also, the outcome (in the data set on Nucleic Acid [5]; in data set [6]) was Active.
`O=C(NCCCN1CCOCC1)c1cccc2c(=O)c3ccccc3[nH]c12`: in the data set on Escherichia phage T7, the 99% effect concentration (IC99) is > 100 µM. Also, in [3], the IC50 is > 100 µM.
For `Cc1cccc(NC(=O)c2cccc3c(=O)c4ccccc4[nH]c23)c1`, the “Ratio CC50/EC50” value in data set [1] came to 1. Besides, the concentration for a half-maximal effect (EC50) in the data set on Hepatitis C virus worked out at 5.6 µM. The molecule also had a CC50 in data set [2] of 5.5 µM. Also, in the data set with Escherichia phage T7, the IC99 was 40 µM. Further, the 50% inhibitory concentration (IC50) in data set [3] is > 100 µM. Further, the outcome in [6] and in [7] was inactive.
Take `Cc1ccccc1NC(=O)c1cccc2c(=O)c3ccccc3[nH]c12`: the “Ratio CC50/EC50” value in data set [1] came to 5.2. The EC50 with Hepatitis C virus worked out at 19 µM. Moreover, in data set [2], the CC50 was found to be 99.3 µM. In the data set on Escherichia phage T7, the IC99 came out at 80 µM. Also, the concentration for half-maximal inhibition (IC50) in [3] is > 100 µM.
On to `O=C(NCc1ccccn1)c1cccc2c(=O)c3ccccc3[nH]c12`, for which, in data set [1], the “Ratio CC50/EC50” value came out at 2.4. Also, in the data set on Hepatitis C virus, the 50% effective concentration (EC50) came to 4.3 µM. In data set [2], this molecule came in with a CC50 of 10.2 µM. Moreover, the concentration for an effect of 99% (IC99) in the data set on Escherichia phage T7 was > 100 µM. Besides, the 50% inhibitory concentration (IC50) in data set [3] is > 100 µM. Besides, the outcome in data set [6] was inactive.
Regarding `[N-]=[N+]=N[C@]1(CO)O[C@@H](n2ccc(N)nc2=O)[C@H](O)[C@@H]1O` [4'-AZIDOCYTIDINE], the concentration for a half-maximal effect (EC50) in the data set with Hepatitis C virus was 1.4 µM.
For the molecule `O=C(Nc1ccccc1)c1cccc2c(=O)c3ccccc3[nH]c12`, the “Ratio CC50/EC50” value in data set [1] is recorded as 7.1. For the same molecule, the EC50 in the data set with Hepatitis C virus was determined as 12.9 µM. In data set [2], this molecule gave a CC50 of 90.9 µM. Moreover, the IC99 in the data set with Escherichia phage T7 is 40 µM. Moreover, the IC50 in data set [3] was > 100 µM.

The record behind these values is ChEMBL document CHEMBL1152218, “New acridone-4-carboxylic acid derivatives as potential inhibitors of hepatitis C virus infection” (Bioorg Med Chem, 2008).
